Results taken from ChEMBL document CHEMBL3259627, “Allosteric inhibition of human factor XIa: discovery of monosulfated benzofurans as a class of promising inhibitors” (J Med Chem, 2014).
The source made the active and inactive calls. The rule behind the calls is not given here.

Tests used:
[1] = target: T1, Coagulation factor XI (Homo sapiens, UniProt P03951); assay: Inhibition of full-length human factor-11a-mediated S-2366 hydrolysis preincubated for 10 mins followed by substrate addition by spectrophotometric analysis relative to control
Procedure, shortened: (§1)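 Dose-response run in the same Tris pH 7.4 buffer with NaCl, PEG8000 and Tween80. Serial 2/3 or 5/6 inhibitor dilutions were preincubated 10 min at 37 °C with fXIa (0.765 nM final). S-2366 was then added (330 μM final) and the initial A405 rate read. Residual activity versus log[I] was fitted to a logistic equation for IC50, Hill slope, YM and Y0. At least two measurements; ± SD.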

[2] = target: T1, Coagulation factor XI; assay: Inhibition of full-length human factor-11a-mediated S-2366 hydrolysis assessed as reduction in residual activity at 300 uM preincubated for 10 mins followed by substrate addition by spectrophotometric analysis relative to control
Procedure, shortened: (§2)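 Single-point screen: inhibitor (300 μM final) incubated with fXIa (0.765 nM final) in 0.05 M Tris-HCl pH 7.4, 0.15 M NaCl, 0.1% PEG8000, 0.02% Tween80, 10 min at 37 °C. S-2366 then added (330 μM final) and the initial rate taken from A405 rise (<10% conversion). Residual activity (%) is the rate ratio with versus without inhibitor. At least duplicate; mean ± SD.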

[3] = target: T1, Coagulation factor XI; assay: Inhibition of full-length human factor-11a-mediated S-2366 hydrolysis preincubated for 10 mins followed by substrate addition by spectrophotometric analysis; procedure, shortened: as §1
[4] = target: T1, Coagulation factor XI; assay: Inhibition of full-length human factor-11a-mediated S-2366 hydrolysis at 300 uM preincubated for 10 mins followed by substrate addition by spectrophotometric analysis relative to control; procedure, shortened: as §2
[5] = target: T1, Coagulation factor XI; assay: Activation of full-length human factor-11a-mediated S-2366 hydrolysis at 300 uM preincubated for 10 mins followed by substrate addition by spectrophotometric analysis relative to control; set-up: scale not given: the % may be the effect or the level left; procedure, shortened: as §2
[6] = target: T1, Coagulation factor XI
[7] = target: T1, Coagulation factor XI; assay: Inhibition of human factor-11a catalytic domain-mediated S-2366 hydrolysis preincubated for 10 mins followed by substrate addition by spectrophotometric analysis
Procedure, shortened: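 Recombinant fXIa catalytic domain (0.765 nM final) in 0.05 M Tris-HCl pH 7.4, 0.15 M NaCl, 0.1% PEG8000, 0.02% Tween80. Incubated 10 min at 37 °C with serial inhibitor dilutions (2/3 or 5/6 decrements), then S-2366 added to 330 μM final. Initial A405 rate gives residual activity; IC50 from logistic fit versus log[I]; at least two measurements.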

[8] = target: T1, Coagulation factor XI; assay: Binding affinity to fluorescein-EGR-labeled human factor-11a by fluorescence spectroscopic analysis
Procedure, shortened: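 fXIa active-site labeled with fluorescein-EGR (74 nM) in Tris pH 7.4 buffer without Tween80 at 37 °C. Excitation at 480 nm, emission recorded at 522 nm during ligand titration. ΔF/F0 versus ligand concentration was fitted to a quadratic binding equation to give the dissociation constant.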

T1 sequence (P03951 19-387 limits assumed): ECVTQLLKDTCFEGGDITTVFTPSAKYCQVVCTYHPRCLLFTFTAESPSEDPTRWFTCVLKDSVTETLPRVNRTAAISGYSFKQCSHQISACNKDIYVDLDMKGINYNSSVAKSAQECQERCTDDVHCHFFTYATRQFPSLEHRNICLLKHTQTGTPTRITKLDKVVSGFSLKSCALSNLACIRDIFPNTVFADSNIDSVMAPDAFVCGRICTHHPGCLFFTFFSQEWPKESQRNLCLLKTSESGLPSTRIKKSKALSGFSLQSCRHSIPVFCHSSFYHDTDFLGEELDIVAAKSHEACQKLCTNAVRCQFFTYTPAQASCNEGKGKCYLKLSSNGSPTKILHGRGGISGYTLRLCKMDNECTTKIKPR
T1 sequence (P03951 388-625 limits assumed): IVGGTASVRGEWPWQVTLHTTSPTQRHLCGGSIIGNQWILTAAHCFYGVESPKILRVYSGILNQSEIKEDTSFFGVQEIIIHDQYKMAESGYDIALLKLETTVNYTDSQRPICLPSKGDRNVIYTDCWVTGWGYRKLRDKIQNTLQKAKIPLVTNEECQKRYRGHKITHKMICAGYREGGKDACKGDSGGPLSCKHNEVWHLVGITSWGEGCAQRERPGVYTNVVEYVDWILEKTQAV

Compound | Efficacy [1] [%] | Activity [2] [%] | IC50 [3] [µM] | further results
O=C(Nc1ccc(OS(=O)(=O)O)cc1)c1cccc(N2C(=O)c3ccc(C(=O)Nc4ccc(OS(=O)(=O)O)cc4)cc3C2=O)c1 | 100 | > 50 | 122 | 
CCOC(=O)c1c(C)oc2cc(OC)c(OCc3oc4cc(OC)c(OCc5oc6cc(OS(=O)(=O)O)c(OC)cc6c5C(=O)OCC)cc4c3C(=O)OCC)cc12 |  |  |  | inhibition [4]: inactive
CCOC(=O)c1c(C)oc2cc(OC)c(OCc3oc4cc(OC)c(OCc5oc6cc(OC)c(OCc7oc8cc(OC)c(OS(=O)(=O)O)cc8c7C(=O)OCC)cc6c5C(=O)OCC)cc4c3C(=O)OCC)cc12 | 100 | > 50 | 99 | 
CCOC(=O)c1c(C)oc2cc(OC)c(OCc3oc4cc(OC)c(OCc5oc6cc(OC)c(OS(=O)(=O)O)cc6c5C(=O)OCC)cc4c3C(=O)OCC)cc12 | 100 | > 50 | 6.4 | 
CCOC(=O)c1c(COc2cc3c(C(=O)OCC)c(COc4cc5c(C(=O)O)c(C)oc5cc4OC)oc3cc2OC)oc2cc(OC)c(O)cc12 | 100 |  | 384 | inhibition [4]: 50%
CCOC(=O)c1c(C)oc2cc(OC)c(OCc3oc4cc(OC)c(OCc5oc6cc(OC(C)C)c(OS(=O)(=O)O)cc6c5C(=O)OCC)cc4c3C(=O)OCC)cc12 | 100 | > 50 | 47.2 | 
O=C(c1cc(OS(=O)(=O)O)c(OS(=O)(=O)O)c(OS(=O)(=O)O)c1)N1CCc2cc(OS(=O)(=O)O)c(OS(=O)(=O)O)cc2C1 |  |  |  | Activity [5]: 20%
COC(=O)c1c(C)oc2cc(OC)c(OCc3oc4cc(OC)c(OS(=O)(=O)O)cc4c3C(=O)OC)cc12 | 100 | > 50 | 9.7 | 
CCOC(=O)c1c(C)oc2cc(OC)c(OCc3oc4cc(OC)c(OCc5oc6cc(OCC)c(OS(=O)(=O)O)cc6c5C(=O)OCC)cc4c3C(=O)OCC)cc12 | 100 | > 50 | 0.82 | KSV [6]: 2.3; IC50 [7]: 49 µM; Kd [8]: 1.2 µM
O=C(O)C1Cc2cc(OS(=O)(=O)O)c(OS(=O)(=O)O)cc2CN1C(=O)c1cc(OS(=O)(=O)O)c(OS(=O)(=O)O)c(OS(=O)(=O)O)c1 (stereo unspecified) |  |  |  | Activity [5]: 20%
N#Cc1c(SCC(=O)c2cccc(OS(=O)(=O)O)c2OS(=O)(=O)O)nc([N+](=O)[O-])c(C#N)c1-c1ccc(Oc2ccccc2)cc1 | 100 | > 50 | 109 | 
O=C(c1cc(OS(=O)(=O)O)cc(OS(=O)(=O)O)c1)N1CCc2cc(OS(=O)(=O)O)c(OS(=O)(=O)O)cc2C1 |  |  |  | Activity [5]: 20%
C=CCOC(=O)c1c(C)oc2cc(OC)c(OCc3oc4cc(OC)c(OCc5oc6cc(OC)c(OS(=O)(=O)O)cc6c5C(=O)OCC)cc4c3C(=O)OCC)cc12 | 100 | > 50 | 29.9 | 
CCOC(=O)c1c(COc2cc3c(C(=O)O)c(C)oc3cc2OC)oc2cc(OC)c(OCc3oc4cc(OC)c(OS(=O)(=O)O)cc4c3C(=O)OCC)cc12 | 100 | > 50 | 29.9 | 
CCOC(=O)c1c(C)oc2cc(OCc3oc4cc(OC)c(OS(=O)(=O)O)cc4c3C(=O)OCC)c(OC)cc12 |  |  |  | inhibition [4]: inactive
CCOC(=O)C1Cc2cc(OS(=O)(=O)O)c(OS(=O)(=O)O)cc2CN1C(=O)c1ccc(OS(=O)(=O)O)c(OS(=O)(=O)O)c1 (stereo unspecified) |  |  |  | Activity [5]: 20%
CCOC(=O)c1c(C)oc2cc(OC)c(OCc3oc4cc(OCC)c(OS(=O)(=O)O)cc4c3C(=O)OCC)cc12 | 100 | > 50 | 7.5 | Kd [8]: 4.5 µM
CCOC(=O)c1c(C)oc2cc(OC)c(OCc3oc4cc(OC)c(OCc5oc6cc(OC)c(OS(=O)(=O)O)cc6c5C(=O)OC)cc4c3C(=O)OCC)cc12 | 100 | > 50 | 14.9 | 
